From PubChem BioAssay
Jurkat NFkB inh: inhibitors of the PMA/ionomycin-induced NF-kB reporter in Jurkat cells; PMA/ionomycin-induced NF-kB luciferase reporter, luminescence; inhibition, % at 4 µM; actives 0.53% (n = 330,000); AID 435003; in the data active = inhibition above about 50%
Mdm2-MdmX inh: disrupts the human Mdm2-MdmX interaction; O15151+Q00987; SaOS-2 split-luciferase Mdm2/MdmX complementation, luminescence; inhibition, % at 8 µM; actives 3% (n = 330,000); AID 485346;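 active = inhibition of at least 50% at 8 µM in the primary screen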
aSyn UTR inh: MLPCN primary screen, SNCA 5' untranslated region; inhibition, % (tested at 7.5 µM); AID 1813; alpha-synuclein 5'UTR reporter, inhibitor activity; actives 0.82% (n = 300,000); in the data active = inhibition above about 60%;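 note: H4 neuroglioblastoma cells stably carrying SNCA 5'UTR luciferase fusion; 0% = DMSO wells and 100% = positive control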
IMP-1 inh-1: blocks Pseudomonas aeruginosa IMP-1 metallo-beta-lactamase. inhibition, % at 5.6 µM. AID 1556. actives 0.45% (n = 290,000). purified IMP-1, nitrocefin hydrolysis, epi-absorbance fluorescence;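 active = inhibition above the mean plus 3 SD of all compounds in the same screening run, cut at about 4.5% in these data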;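 note: 0% = IMP-1 with DMSO and 100% = DMSO wells lacking enzyme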
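assay system = purified recombinant IMP-1 metallo-beta-lactamase enzyme | schedule = 15 min preincubation plus 25 min reaction at 25 °C | signal = Epi-absorbance fluorescence, 480 nm excitation, 530 nm emission | read-out basis = percent inhibition from optical density relative to buffer-blank wells | controls = IMP-1 with DMSO as 0%, enzyme-free DMSO as 100%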
VIM-2 inhibitor: blocks Pseudomonas aeruginosa VIM-2 metallo-beta-lactamase | purified VIM-2, nitrocefin hydrolysis, epi-absorbance fluorescence | inhibition, % at 5.6 µM | actives 0.89% (n = 290,000) | AID 1527;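 active = inhibition above the mean of all tested compounds plus 3 SD, cutoff set per screening run, cut at about 7.5% in these data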;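 note: red hydrolysis product quenches plate fluorescence so inhibitors raise well fluorescence; 0% = enzyme with DMSO and 100% = DMSO without enzyme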
697 NFkB inh: lowers PMA/ionomycin-induced NF-kB signal in 697 B cells; AID 435022; actives 0.33% (n = 330,000); 697 B-cell NF-kB luciferase reporter, 16 h; inhibition, % at 4 µM; in the data active = inhibition above about 35%
IMP-1 inh-2: IMP-1 inhibition, counter-screen for VIM-2 inhibitors; purified IMP-1, nitrocefin hydrolysis, epi-absorbance fluorescence; inhibition, % at 5.6 µM; 1,300 tested, under 10 active; shares compounds with VIM-2 inhibitor; AID 1856; call rule not given here;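 note: 0% = enzyme with vehicle and 100% = vehicle without enzyme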
VIM-2 FRET ctr: VIM-2 FRET inhibition, artifact counter-screen; shares compounds with VIM-2 inhibitor; purified VIM-2, CCF2 FRET substrate hydrolysis; inhibition, % at 5.6 µM; actives 23% (n = 1,300); AID 1857;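 active = inhibition above the mean of all tested compounds plus 3 SD, cut at about 19% in these data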;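 note: 0% = VIM-2 plus DMSO and 100% = no enzyme wells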
TEM-1 inh: blocks E. coli TEM-1 beta-lactamase in VIM-2 selectivity screen. shares compounds with VIM-2 inhibitor. Purified TEM-1, nitrocefin hydrolysis, epi-absorbance fluorescence. inhibition, % at 5.6 µM. actives 3% (n = 1,300);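 active = inhibition above that campaign's mean inhibition plus 3 SD, cut at about 0.46% in these data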;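 note: 0% = TEM-1 with DMSO and 100% = TEM-1 with 100 µM potassium clavulanate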
Target sequence (P62593 whole entry, looked up): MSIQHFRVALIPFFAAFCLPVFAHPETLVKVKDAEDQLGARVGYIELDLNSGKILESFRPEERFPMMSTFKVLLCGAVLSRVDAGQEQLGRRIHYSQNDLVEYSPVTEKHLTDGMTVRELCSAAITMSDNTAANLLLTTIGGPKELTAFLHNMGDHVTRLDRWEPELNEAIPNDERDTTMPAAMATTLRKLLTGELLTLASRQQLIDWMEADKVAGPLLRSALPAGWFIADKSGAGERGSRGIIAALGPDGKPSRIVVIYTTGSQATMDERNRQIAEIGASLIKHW
VIM-2 inh conf: confirmation of P. aeruginosa VIM-2 metallo-beta-lactamase inhibitors | shares compounds with VIM-2 inhibitor | purified VIM-2, nitrocefin hydrolysis, epi-absorbance | inhibition, % at 5.6 µM | actives 96% (n = 1,300);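 active = inhibition of the VIM-2 beta-lactamase enzyme above about 11% from the earlier first-round screen, limit read from the data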;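 note: 0% = VIM-2 with DMSO and 100% = buffer wells without enzyme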
An asterisk follows results filed as active; i = inactive; . = no result given. Hits are enriched below; roughly 4.7% of the tested compounds scored in any of these assays.

SMILES	Jurkat NFkB inh	Mdm2-MdmX inh	aSyn UTR inh	IMP-1 inh-1	VIM-2 inhibitor	697 NFkB inh	IMP-1 inh-2	VIM-2 FRET ctr	TEM-1 inh	VIM-2 inh conf
CCc1cc(=O)oc2c3c(cc(OCC(=O)NCCCn4ccnc4)c12)OC(C)(C)CC3	-14.1	15.7	12.5	-3.8	45.7*	4.0	-2.6	-9.5	-1.8	54.5*
C=C1CSc2nc(=O)c3c4c(sc3n21)CCCC4	-20.1	-3.0	-18.2	-1.8	13.6*	-17.2	-2.9	-1.1	-7.1	32.7*
OC(COc1ccc(Br)cc1)CN1CCN(c2ccccc2)CC1 (stereo unspecified)	5.1	-0.7	15.9	-3.9	-1.6	-6.9	.	.	.	.
COc1cccc(C2C(C(=O)OC(C)C)=C(C)N=c3s/c(=C\c4ccc(C(=O)O)cc4)c(=O)n32)c1 (stereo unspecified)	-5.0	1.1	-27.8	-4.0	0.0	8.0	.	.	.	.
COc1ccc2[nH]c(C(=O)O)c(CCN3C(=O)c4cccc([N+](=O)[O-])c4C3=O)c2c1	1.5	8.9	-29.3	-2.1	14.3*	-0.4	-3.5	79.5*	-6.3	65.0*
COc1ccc(SC[C@H](Cc2ccccc2)N2CC[C@@H](C(C)(C)C)CCC2=O)cc1	-11.1	12.9	.	.	.	20.7	.	.	.	.
NC(=O)c1ccc(NC(=O)CNC(=O)c2sc3ccccc3c2Cl)cc1	5.7	22.9	.	.	.	6.7	.	.	.	.
Cc1cccn2c(=O)c3cc(C(=O)NCc4cccnc4)c(=N)n(C(C)C)c3nc12	-3.8	-3.1	-34.8	-1.1	20.5*	6.0	-3.3	-85.7	-6.0	31.0*
N=c1c2c(ncn1CCCO)Oc1cc(O)ccc1C2c1ccccc1 (stereo unspecified)	-2.1	7.0	16.7	-3.5	-2.9	16.4	.	.	.	.
CCOc1ccc(CNC(=O)CN2C(=O)C(c3ccccc3)Oc3cccnc32)cc1 (stereo unspecified)	10.0	7.6	9.1	-3.0	-1.1	5.1	.	.	.	.
CC(C)C(NC(=O)CCNC(=O)c1ccccc1Cl)c1nc2ccccc2[nH]1 (stereo unspecified)	-4.9	0.3	.	.	.	6.1	.	.	.	.
Cc1ccc(S(=O)(=O)c2cc3c(=O)n4ccccc4nc3n(Cc3ccco3)c2=N)cc1	2.5	24.0	23.3	-2.7	4.3	-13.8	.	.	.	.
O=C(CSc1nnc(NC(=O)c2c(F)cccc2F)s1)NCc1ccccc1	9.3	22.3	-12.6	-2.7	33.1*	3.0	-3.5	55.8*	-3.8	38.4*
OC1=C(O)c2nc3cc(C(F)(F)F)ccc3nc21	-2.4	-2.7	5.3	1.3	16.7*	0.2	-3.6	-1.0	-6.3	2.4
O=[N+]([O-])c1cc(CN2CCOCC2)c2cccnc2c1O	.	.	.	-2.4	45.8*	.	-4.4	3.7	-7.1	49.4*
Cc1cnc(C(=O)OCC(=O)N(Cc2ccccc2)C(C)C)cn1	8.4	-6.1	12.8	-2.2	-2.5	8.5	.	.	.	.
COc1ccc(C(=O)Nc2cccc(/C(C)=N\NC(=O)c3ccoc3C)c2)cc1OC	-2.6	32.9	-53.1	0.8	0.5	19.5	.	.	.	.
Cc1cc(C)c2c(N)c3ccccc3nc2n1	-59.1	48.5	i	-2.8	16.2*	-4.0	-3.5	-6.9	-5.5	33.2*
O=C(COc1ccc2c3c(c(=O)oc2c1)CCC3)NCC(O)c1ccccc1 (stereo unspecified)	14.9	20.0	4.0	-1.5	14.1*	3.0	-2.3	-1.7	-5.8	22.5*
CCCCN(CC)CCNC(=O)c1cc2c(=O)n(C)c3ccccc3c2n1C	-15.9	10.7	-35.8	-1.9	20.7*	-16.3	-3.0	1.9	-7.1	29.8*
Cn1c2ccccc2c(=O)c2ccc(F)cc21	-11.3	3.7	-42.3	-4.5	13.0*	4.7	-2.4	-22.5	-9.5	23.6*
O=C(C[C@H]1C/C=C\CCC(=O)OC[C@H]2CCCN2C1=O)NCCO	4.6	-2.6	.	.	.	15.8	.	.	.	.
CCCn1c(=N)c(S(=O)(=O)c2ccc(F)cc2)cc2c(=O)n3cccc(C)c3nc21	4.8	26.2	11.7	-1.4	12.7*	-34.2	-0.9	-4.3	2.9*	27.1*
Cn1c2ccccc2c2nnc(SCCN3CCOCC3)nc21	-13.9	-3.8	-30.5	-2.1	17.1*	-16.3	-3.1	0.4	-9.3	23.0*
Cc1c(OCC(=O)N(C)c2ccccc2)ccc2c3c(c(=O)oc12)CCC3	39.0	21.1	-13.4	-1.4	20.5*	4.4	-2.3	-2.5	-12.3	29.1*
SMILES	Jurkat NFkB inh	Mdm2-MdmX inh	aSyn UTR inh	IMP-1 inh-1	VIM-2 inhibitor	697 NFkB inh	IMP-1 inh-2	VIM-2 FRET ctr	TEM-1 inh	VIM-2 inh conf
O=C1CCCC(=O)C1Sc1ccc(Cl)cc1	-2.2	7.0	-1.5	0.1	-0.4	-0.2	.	.	.	.
C=CCN(CC(=O)Nc1cccnc1)S(=O)(=O)c1ccc(Cl)cc1	-3.4	0.6	.	.	.	5.7	.	.	.	.
N/C(=N\OC(=O)CCCOc1ccccc1)c1cccc([N+](=O)[O-])c1	-6.3	11.0	1.4	-1.1	-0.7	-10.3	.	.	.	.
COc1ccc(-c2cc(C(F)(F)F)nc(SCCC(=O)N3CCN4CCCC4C3)n2)cc1 (stereo unspecified)	-2.8	-12.9	0.0	3.0	13.1*	-8.4	-3.2	5.8	-7.0	29.2*
CCCCn1c2ccc(C)cc2c2nnc(SCCN3CCCCC3)nc21	-15.9	17.5	-4.6	-2.6	21.6*	-24.0	-2.7	8.3	-8.0	32.9*
CC(C)(C)OC(=O)CNC(=O)c1[nH]cnc1C(=O)Nc1ccc(Cl)cc1	-1.6	8.7	35.7	.	.	-21.7	.	.	.	.
COc1ccccc1/C=N/Nc1cc(C)nc2ccc(C)cc12	-32.8	-38.4	-29.7	-2.7	-2.7	-50.6	.	.	.	.
CC1(C)CC(=O)C=C(/C=C/c2ccccc2)C1	-13.0	-44.0	.	.	.	-13.1	.	.	.	.
CN(CCCNC(=O)c1cccn2c(=O)c3ccccc3nc12)Cc1ccccc1	-7.9	-1.8	-58.5	-1.8	22.0*	15.4	-3.0	-2.7	-7.3	44.8*
COc1ccc(OC)c(CC(NC(C)=O)C(=O)NC2CCN(C(=O)c3cccc(C)c3)CC2)c1 (stereo unspecified)	-1.3	-4.1	-2.2	-2.5	-2.3	12.5	.	.	.	.
Oc1ccc(-c2n[nH]c(=S)n2-c2ccc3c(c2)OCCO3)c(O)c1	.	.	-58.4	-5.0	16.9*	.	-2.4	35.5*	-8.2	18.9*
CNC(=S)N/N=C(\C)c1ccc(-n2ccnc2)cc1	13.5	22.8	23.3	1.3	23.4*	6.1	-3.8	-15.2	-7.3	43.0*
